Variants at the floor of the assay were thinned out.
B1: tRNA (parent)
chain: GUUCCGUUGGCGUAAUGGUAACGCGUCUCCCUCCUAAGGAGAAGACUGCGGGUUCGAGUCCCGUACGGAACG

Variants of: B1
Experiment: yeast fitness relative to wild type (ratio to wild type); higher = fitter; tRNA-Arg(CCU), competitive growth, 37 C, YPD
In short: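 The tRNA-Arg(CCU) gene variants were made by chemical synthesis with a 3% per-site mutation rate at 69 sites and inserted at the native genomic locus of Saccharomyces cerevisiae. After pooling, the strains were competed in YPD at 37°C for 24 hours in six parallel replicates. Gene amplicons from the start population and each end population were read by 100-nucleotide paired-end sequencing, and Darwinian fitness relative to wild type was taken from genotype frequency changes. Genotypes needed ≥ 100 starting reads, and estimates < 0.5 were set to 0.5.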

| Variant | yeast fitness |
| --- | --- |
| GUUCGGUUGGCGUAAUGGUAACGCGUCUCCCUCCUAAGGAGAAGUCUGCGGGUUCGAGUCCCGUACGGAACG | 1.01 |
| GUUCGGUUGGCGUAAUGGUAACGCGUCUCCCUCCUAAGGAGAAGGCUGCGGGUUCGAGUCCCGUACGGAACG | 0.984 |
| GUUCGGUUGGCGUAAUGGUAGCGCGUCUCCCCCCUAAGGAGAAGACUGCGGGUUCGAGUCCCGUACGGCACG | ≤ 0.5 |
| GUUCGGUUGGCGUAAUGGUAACGCGUCUCCCUCCUAAGGAGAGGACUGCGGGUUCGAGUCCCGUACUGAACG | 0.543 |
| GUUCGGUUGGCGUAAUGGUAACGCGUCUCCCUCCUAAGGAGUAGACUGCGGGUUCGAGUCCCAUACGGAACG | 0.531 |
| GUUCGGUUGGCGUAAUGGUAUCGCGUCUACCUCCUAAGGAGAAGACUGCGGGUUCGAGUCCCGCACGGAACG | ≤ 0.5 |
| GUUCGGUUGGCGUAAUGGUAACGCGUCUCCCUCCUGAGGAGAACACUGCGGGUUCGAGUCCCGUACGGAACG | 0.672 |
| GUUCGGUUGGCGUAAUGGUAACGCGUCUCCCUCCUAUGGAGAAGAUUGCGGGUUCGAGUCCCGUACGGAACG | 0.536 |
| GUUCGGUUGGCGUAAUGGUAACGCGUCUCCCUCCUAAGGAGCAGACUGCGGGUUCGAGUCCCGUACGGACCG | 0.689 |
| GUUCGGUUGGCGUAAUGGUGACGCGUCUCCCUCCUAAGGAGAAGAUUGCGGGUUCGAGUCCCGUACGGAACG | 0.638 |
| GUUCGGUUGGCGUAAUGGUAACGCGUCUCCCUCCUAAGGAGCAGACUGCGGGUGCGAGUCCCGUACGGAACG | ≤ 0.5 |
| GUUCGGUUGGCGUAAUGGUAACGCGUCUCCCUCCUAAGGCGAAGACUGUGGGUUCGAGUCCCGUACGGAACG | ≤ 0.5 |
| GUUCGGUUGGCGUAAUGGUUACGCGUCUCCCUCCUAAGGAGAAGACUGCGGGUUCGAGUCCCGUGCGGAACG | 0.65 |
| GUUCGGUUGGCGUAAUGGUAACGCGUCUCCCUCCUAAGGAGUAGACUGCGGGUUCGAGUCCCGUACGAAACG | 0.582 |
| GUUCGGUUGGCGUAAUGGUCACGCGUGUCCCUCCUAAGGAGAAGACUGUGGGAUCGAGUCCCGUACGGAACG | 0.568 |
| GUUCGGUUGGCGUAAUGGUAACGCGUCUCCCUCCUAAGGAGGAGACUGCGGGUUCGAGUCCCGGACGGAACG | 0.637 |
| GUUCGGUUGGCGUAAUGGUAACGCGUCUCCCUCCUAAGGAGGAGACUGCGGGUUCGAGUCCCGCACGGAACG | 0.72 |
| GUUCGGUUGGCGUAAUGGUAACGCGUCUCCCUCCUAAGGAGACGACUGCGGCUUCGAGUCCCGUACGGAACG | ≤ 0.5 |
| GUUCGGUUGGCGUAAUGGUAACGCGUCUCCCUCCUACGGAGUAGACUGCGGGUUCGAGUCCCGUACGGAACG | 0.533 |

| Variant | yeast fitness |
| --- | --- |
| GUUCGGUUGGCGUAAUGGUCACGUGUCUCCCUCCUAAGGAGAAGACUGCGGGUUUGAGUCCCGUACGGAACG | ≤ 0.5 |
| GUUCGGUUGGCGUAAUGGUAGCGCGCCUCCCUCCUAAGGAGAAGACUGAGGGUCCGAGUCCCGUGCGGAACG | ≤ 0.5 |
| GUUCGGUUGGCGUAAUGGUAACGCGUCUCCCUCCUAAGGAGAAGCCUGCGGGUUCGAGUCCCGGACGGAACG | ≤ 0.5 |
| GUUCGGUUGGCGUAAUGGUAACGCGUCUCCCUCCUAGGGAGAAGAGUGCGGGUUCGAGUCCCGUACGGAACG | 0.598 |
| GUUCGGUUGGCGUAAUGGUACCGCGUCUCCCCCCUAAGAAGAAGACUGCGGGUUCGUGCCCCGUACGGAACG | ≤ 0.5 |
| GUUCGGUUGGCGUAAUGGUUACGCGUCUCCCUCCUAAGGAGAAGACUGCGGGUUCGAGUCCCGUACGGAACG | 0.621 |
| GUUCGGUUGGCGUAAUGGUAACGCGUCUCCCUCCUAAGGAGAAGCCUGCGGGUUCGAGUUCCGUACGGUACG | 0.52 |
| GUUCGGUUGGCGUAAUGGUGACGCGUCUCCCUCCUAAGGGGAAAAGUGCGGGUUCGAGUCCCGUACGGAACG | 0.517 |
| GUUCGGUUGGCGUAAUGGUAACGCGUCUCCCUCCUAAGGAGCAGACUGCGGGUUCGAGUACCGUACGGAACG | ≤ 0.5 |
| GUUCGGUUGGCGUAAUGGUCACACGUCUCCCUCCUAAGGAGAAGACUGCGGGUACGAGUCCCGUACGGAACG | ≤ 0.5 |
| GUUCGGUUGGCGUAAUGGUACCGCGUCUCCCUCCUAAGGAGAUGACUGCGGGUUCGAGUCCCGUACGGAGCG | ≤ 0.5 |
| GUUCGGUUGGCGUAAUGGUAACGCGUCUCCCUCCUACGGAGAAGACUGCGGGUUCGUGUCCCGUACGGAACG | ≤ 0.5 |
| GUUCGGUUGGCGUAAUGGUAACGCGUCUCCCUCCUAAGGUGGAGACUGCGGGAACGAGUCCCGUACGGAACG | ≤ 0.5 |
| GUUCGGUUGGCGUAAUGGUAACGCGUCUCCCUCCUACGGAGAGGUCUGCGCGUUCGAGUCCGGUACGGAACG | ≤ 0.5 |
| GUUCGGUUGGCGUAAUGGUCACGCGUCUCCCUCCUAAGGAGAAGACUACGGGUUCGAGUCCCGUACGGAACG | ≤ 0.5 |
| GUUCGGUUGGCGUAAUGGUAACGCGUCUCCCUCCUAAGGAGAAGCCUGCGGGUUCGUGUCCCGUACGGAACG | ≤ 0.5 |
| GUUCGGUUGGCGUAAUGGUGACGCGUCUCCCUCCUAAGGAGAAGACUGCGGGUUGGAGUCCCGUACGGAACG | 0.538 |
| GUUCGGUUGGCGUAAUGGUGACGCGUCUCCCUCCUCAGGAGGAGACUGCGGGUUCGAGUCCCGUACGGAACG | ≤ 0.5 |
| GUUCGGUUGGCGUAAUGGUAACGCGUCUCCCUCCUAAGGAGUAGACUGCGGGUUCGAGUCCCGUACGGACCG | 0.681 |
